How the values were obtained:
Format in all cases: functional, cell-based
[1] = target: T1, 5-hydroxytryptamine receptor 2A (Homo sapiens, UniProt P28223); assay: Agonist activity at human 5HT2A receptor expressed in HEK293 cells assessed as calcium flux measured every sec for 3 mins by FLIPR assay
[2] = target: T2, 5-hydroxytryptamine receptor 2B (Homo sapiens, UniProt P41595); assay: Agonist activity at human 5HT2B receptor expressed in HEK293 cells assessed as calcium flux measured every sec for 3 mins by FLIPR assay
T2 sequence (P41595 whole entry): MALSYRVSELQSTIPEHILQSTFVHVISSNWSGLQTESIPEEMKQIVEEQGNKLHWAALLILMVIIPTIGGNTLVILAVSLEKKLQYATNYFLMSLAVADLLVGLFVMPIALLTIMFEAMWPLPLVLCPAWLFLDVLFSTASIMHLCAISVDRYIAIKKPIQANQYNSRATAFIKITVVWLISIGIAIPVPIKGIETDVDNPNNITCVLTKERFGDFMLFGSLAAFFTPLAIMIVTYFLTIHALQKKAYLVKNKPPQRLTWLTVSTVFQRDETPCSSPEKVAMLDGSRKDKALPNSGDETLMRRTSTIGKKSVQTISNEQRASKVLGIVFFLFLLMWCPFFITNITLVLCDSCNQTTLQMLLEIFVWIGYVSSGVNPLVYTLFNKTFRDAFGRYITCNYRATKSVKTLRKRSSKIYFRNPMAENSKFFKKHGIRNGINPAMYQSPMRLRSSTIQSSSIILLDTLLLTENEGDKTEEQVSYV

[3] = target: T3, 5-hydroxytryptamine receptor 2C (Homo sapiens, UniProt P28335); assay: Agonist activity at human 5HT2C receptor expressed in HEK293 cells assessed as calcium flux measured every sec for 3 mins by FLIPR assay
T3 sequence (P28335 whole entry): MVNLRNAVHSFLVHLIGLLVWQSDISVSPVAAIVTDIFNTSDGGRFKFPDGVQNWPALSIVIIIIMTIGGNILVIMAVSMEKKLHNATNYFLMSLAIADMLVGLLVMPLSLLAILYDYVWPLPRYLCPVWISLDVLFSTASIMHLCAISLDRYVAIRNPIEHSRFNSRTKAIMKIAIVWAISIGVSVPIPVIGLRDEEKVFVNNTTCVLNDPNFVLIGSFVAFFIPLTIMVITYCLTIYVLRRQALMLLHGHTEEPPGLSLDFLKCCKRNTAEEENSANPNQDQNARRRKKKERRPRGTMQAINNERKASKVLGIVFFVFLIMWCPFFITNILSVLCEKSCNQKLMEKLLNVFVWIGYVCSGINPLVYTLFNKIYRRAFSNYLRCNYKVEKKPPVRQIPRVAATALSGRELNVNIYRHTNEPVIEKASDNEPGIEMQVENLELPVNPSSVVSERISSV

[4] = target: T4, 5-hydroxytryptamine receptor 2C (Homo sapiens) (UniProt P28335); assay: Agonist activity at human 5HT2C receptor expressed in HEK293 cells assessed as calcium flux measured every sec for 3 mins by FLIPR assay relative to 5HT
T4 sequence (whole entry): T3 sequence (P28335 whole entry)
Outline: (§1)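 Calcium flux (Gαq-mediated) in HEK-293 cells stably expressing human 5-HT2A, 5-HT2B or 5-HT2C (INI isoform). […] Racemic trans mixtures were tested unless otherwise stated.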

[5] = target: T1, 5-hydroxytryptamine receptor 2A; assay: Agonist activity at human 5HT2A receptor expressed in HEK293 cells assessed as calcium flux measured every sec for 3 mins by FLIPR assay relative to 5HT; outline: as §1
[6] = target: T2, 5-hydroxytryptamine receptor 2B; assay: Agonist activity at human 5HT2B receptor expressed in HEK293 cells assessed as calcium flux measured every sec for 3 mins by FLIPR assay relative to 5HT; outline: as §1

T1 sequence (P28223 whole entry): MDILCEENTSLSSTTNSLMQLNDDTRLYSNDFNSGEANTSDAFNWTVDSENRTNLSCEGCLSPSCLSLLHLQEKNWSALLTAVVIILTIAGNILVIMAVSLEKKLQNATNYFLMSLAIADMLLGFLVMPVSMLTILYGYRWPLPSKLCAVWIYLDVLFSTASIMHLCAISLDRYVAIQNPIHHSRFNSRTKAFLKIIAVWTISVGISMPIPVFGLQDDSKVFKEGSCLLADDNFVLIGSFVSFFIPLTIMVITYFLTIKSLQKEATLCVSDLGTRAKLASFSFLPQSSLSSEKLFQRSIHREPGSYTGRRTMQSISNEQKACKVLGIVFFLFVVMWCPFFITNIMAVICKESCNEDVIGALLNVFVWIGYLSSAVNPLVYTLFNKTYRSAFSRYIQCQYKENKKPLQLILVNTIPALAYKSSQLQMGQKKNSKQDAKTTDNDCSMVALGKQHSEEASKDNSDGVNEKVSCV

Row | SMILES | EC50 ([1]; hek293) | EC50 ([2]; hek293) | EC50 ([3]; read-out: EC50) [µM] | Emax [4] [%] | EC50 ([1]; read-out: EC50) [µM] | EC50 ([2]; read-out: EC50) [µM] | EC50 ([3]; hek293) | Emax [5] [%] | Emax [6] [%]
1 | Cl.NC[C@@H]1C[C@H]1c1ccccc1OCC1CC1 | Not Active | Not Active | 0.978 | 51 | – | – | – | – | –
2 | NC[C@H]1C[C@@H]1c1cc(F)ccc1OCC1CC1 | – | – | 0.021 | – | 0.894 | 0.289 | – | – | –
3 | NC[C@H]1C[C@@H]1c1ccccc1OCC1CC1 | – | – | – | 61 | – | – | – | – | –
4 | COc1ccc(-c2cccc(C)c2)cc1[C@H]1C[C@@H]1CN.Cl (racemic) | Not Active | Not Active | 8.71 | 69 | – | – | – | – | –
5 | COc1ccc(-c2ccc(C)cc2)cc1[C@H]1C[C@@H]1CN.Cl (racemic) | Not Active | Not Active | – | – | – | – | Not Active | – | –
6 | COc1ccc(-c2ccccc2F)cc1[C@H]1C[C@@H]1CN.Cl (racemic) | Not Active | Not Active | 3.31 | 69 | – | – | – | – | –
7 | COc1ccc(-c2cccc(F)c2)cc1[C@H]1C[C@@H]1CN.Cl (racemic) | Not Active | Not Active | 7.24 | 59 | – | – | – | – | –
8 | COc1ccc(-c2ccc(F)cc2)cc1[C@H]1C[C@@H]1CN.Cl (racemic) | Not Active | Not Active | 2.19 | 83 | – | – | – | – | –
9 | CCCCc1ccc(-c2ccc(OC)c([C@H]3C[C@@H]3CN)c2)cc1.Cl (racemic) | Not Active | Not Active | – | – | – | – | Not Active | – | –
10 | Cc1ccc(OCC(C)C)c([C@H]2C[C@@H]2CN)c1.Cl (racemic) | Not Active | Not Active | – | – | – | – | Not Active | – | –
11 | CCCCOc1ccc(C)cc1[C@H]1C[C@@H]1CN.Cl (racemic) | Not Active | Not Active | – | – | – | – | Not Active | – | –
12 | CCOc1ccccc1[C@H]1C[C@@H]1CN (racemic) | – | – | 0.018 | 99 | 3.02 | 0.331 | – | 64 | 48
13 | CCCOc1ccccc1[C@H]1C[C@@H]1CN.Cl (racemic) | Not Active | – | 0.024 | 70 | – | 0.304 | – | – | 16
14 | CC(C)COc1ccccc1[C@H]1C[C@@H]1CN.Cl (racemic) | Not Active | Not Active | 0.254 | 84 | – | – | – | – | –
15 | CCCCCOc1ccccc1[C@H]1C[C@@H]1CN.Cl (racemic) | Not Active | Not Active | – | – | – | – | Not Active | – | –
16 | Cl.NC[C@H]1C[C@@H]1c1ccccc1OCC1CC1 (racemic) | Not Active | Not Active | – | – | – | – | – | – | –
17 | Cl.NC[C@H]1C[C@@H]1c1ccccc1OCC1CCC1 (racemic) | Not Active | Not Active | 1.21 | 31 | – | – | – | – | –
18 | Cl.NC[C@H]1C[C@@H]1c1ccccc1OCC1CCCCC1 (racemic) | Not Active | Not Active | – | – | – | – | Not Active | – | –
19 | Cl.NC[C@H]1C[C@@H]1c1ccccc1OCc1ccccc1 (racemic) | Not Active | – | 0.304 | 74 | – | 1.08 | – | – | 20
20 | COc1ccc(-c2ccccc2)cc1[C@H]1C[C@@H]1CN.Cl (racemic) | Not Active | Not Active | 3.8 | 64 | – | – | – | – | –
21 | COc1ccc(-c2ccccc2C)cc1[C@H]1C[C@@H]1CN.Cl (racemic) | Not Active | Not Active | 3.47 | 67 | – | – | – | – | –
22 | NC[C@H]1C[C@@H]1c1ccccc1OCC1CC1 (racemic) | – | – | – | 60 | – | – | – | – | –

From ChEMBL document CHEMBL2021856 (ACS Med Chem Lett, 2011)
